The target of assay [1] is CXCL12 (Homo sapiens, UniProt P48061). Briefly: 2D protein-detected NMR of individual compounds at 1 mM against 15N-CXCL12. The assay is classed as binding. Conditions: 1 mM compound, 100 μM 15N-CXCL12, SOFAST-HMQC. An outline of the steps:
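Commercial recombinant human ¹⁵N-CXCL12. Each test compound was screened singly: 1 mM final in 0.5% (v/v) [D₆]DMSO, 99.5 μM final protein, with a DMSO control. Buffer was 50 mM sodium phosphate pH 6.0, 0.02% sodium azide, 10% D₂O. ¹H,¹⁵N SOFAST-HMQC at 25°C and 600 MHz with cryoprobe; 16 scans, 1024 × 210 complex points. Spectra were overlaid on the DMSO control.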

The target of assay [2] is T1, Fis1 (Homo sapiens, UniProt Q9Y3D6).
T1 sequence (Q9Y3D6 1-125): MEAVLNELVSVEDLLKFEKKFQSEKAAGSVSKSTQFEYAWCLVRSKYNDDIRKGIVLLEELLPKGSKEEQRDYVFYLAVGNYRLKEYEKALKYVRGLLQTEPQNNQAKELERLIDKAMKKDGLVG
The assay is classed as binding. Conditions: for nonspecific NMR crosspeak broadening of Fis1: 1 mM compound, 50 μM 15N-Fis1, SOFAST-HMQC; for binding to Fis1 in library screen: 1 mM fragment, 352-fragment library screen. An outline of the steps:
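Human Fis1 cytosolic domain (residues 1–125), His₆-SUMO fusion, expressed in ¹⁵N minimal medium and Ni-affinity purified. Buffer was 50 mM sodium phosphate pH 7.0, 175 mM NaCl, 2 mM DTT, 10% D₂O. Library screen: 352 fragments pooled six per sample, 1 mM each, 97 μM protein, 3% [D₆]DMSO, hits at +1 σ. Follow-up: single fragments at 1 mM with 50 μM protein. ¹H,¹⁵N SOFAST-HMQC at 25°C.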

In assay [3] the target is BRD4(BD2) (Homo sapiens, UniProt O60885). Briefly: NMR titration. Format: binding.
Assay [4] addresses first bromodomain of BRD4. Conditions: cited from earlier work.
In assay [5] the target is T1, Fis1. Briefly: Mass spectrometry of Fis1 with interfering compounds. The conditions noted are these: from apo Fis1 14 487.2 Da; suggests direct chemical modification.

Chain of CXCL12 (P48061 22-89 limits assumed): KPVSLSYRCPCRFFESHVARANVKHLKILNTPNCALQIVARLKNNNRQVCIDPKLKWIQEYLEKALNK

In the case of `O=C1c2ccccc2C(=O)C1(O)O` [ninhydrin], the “nonspecific NMR crosspeak broadening of CXCL12” value in assay [1] is “induce nonspecific NMR crosspeak broadening across all targets screened”. Moreover, the “nonspecific NMR crosspeak broadening of Fis1” value in assay [2] is given as “induce nonspecific NMR crosspeak broadening across all targets screened”.

Turning to `Nc1cc2ccccc2cc1O` [3-amino-2-naphthol], in assay [2], the “binding to Fis1 in library screen” value is “none of which bound appreciably”. Regarding `CC(=O)Nc1ccc(O)cc1` [acetaminophen], the figures for the Kd in assay [3] and in assay [4] were 1600 µM and 290 µM, respectively. Take `Nc1cccc2cccc(N)c12` [1,8-diaminonaphthalene]: the “binding to Fis1 in library screen” value in assay [2] is reported as “none of which bound appreciably”. For the compound `Nc1ccc(O)cc1` [4-aminophenol], the “nonspecific NMR crosspeak broadening of Fis1” value in assay [2] is “did not induce nonspecific NMR crosspeak broadening”. For `Cc1cc(O)ccc1O` [2-methylbenzene-1,4-diol], the “mass shift of Fis1” value in assay [5] is given as 119.7 Da. For the compound `NS(=O)(=O)c1ccc2ccccc2c1` [naphthalene-2-sulfonamide], in assay [2], the “binding to Fis1 in library screen” value is given as “none of which bound appreciably”.

Values taken from article PMC5844354 (Chembiochem : a European journal of chemical biology, 2018).
